The subject of one data set is Rattus norvegicus. The data set can be described thus: Antidiabetic activity in po dosed Zucker fatty rat assessed as reduction of blood glucose level pretreated 30 mins before glucose challenge by oral glucose tolerance test. The data set is classed as functional, organism-based. In a few lines:
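Male Zucker fatty rats, 10 weeks old, fasted 24 h, with Zucker lean rats as reference. Oral dose of 0.03–1.0 mg/kg in 0.5% methylcellulose, or vehicle alone, 30 min before oral glucose at 2 g/kg. Tail blood taken at -30, 0, 10, 30, 60 and 120 min and deproteinized with perchloric acid. Glucose measured by colorimetric kit (A505–A700) in duplicate. AUC over 0–120 min; n = 4–9; Dunnett test.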

In another data set the target is Dipeptidyl peptidase 8 (Homo sapiens, UniProt Q6V1X1). In words: Inhibition of DPP8.
Sequence of Dipeptidyl peptidase 8 (Q6V1X1 whole entry): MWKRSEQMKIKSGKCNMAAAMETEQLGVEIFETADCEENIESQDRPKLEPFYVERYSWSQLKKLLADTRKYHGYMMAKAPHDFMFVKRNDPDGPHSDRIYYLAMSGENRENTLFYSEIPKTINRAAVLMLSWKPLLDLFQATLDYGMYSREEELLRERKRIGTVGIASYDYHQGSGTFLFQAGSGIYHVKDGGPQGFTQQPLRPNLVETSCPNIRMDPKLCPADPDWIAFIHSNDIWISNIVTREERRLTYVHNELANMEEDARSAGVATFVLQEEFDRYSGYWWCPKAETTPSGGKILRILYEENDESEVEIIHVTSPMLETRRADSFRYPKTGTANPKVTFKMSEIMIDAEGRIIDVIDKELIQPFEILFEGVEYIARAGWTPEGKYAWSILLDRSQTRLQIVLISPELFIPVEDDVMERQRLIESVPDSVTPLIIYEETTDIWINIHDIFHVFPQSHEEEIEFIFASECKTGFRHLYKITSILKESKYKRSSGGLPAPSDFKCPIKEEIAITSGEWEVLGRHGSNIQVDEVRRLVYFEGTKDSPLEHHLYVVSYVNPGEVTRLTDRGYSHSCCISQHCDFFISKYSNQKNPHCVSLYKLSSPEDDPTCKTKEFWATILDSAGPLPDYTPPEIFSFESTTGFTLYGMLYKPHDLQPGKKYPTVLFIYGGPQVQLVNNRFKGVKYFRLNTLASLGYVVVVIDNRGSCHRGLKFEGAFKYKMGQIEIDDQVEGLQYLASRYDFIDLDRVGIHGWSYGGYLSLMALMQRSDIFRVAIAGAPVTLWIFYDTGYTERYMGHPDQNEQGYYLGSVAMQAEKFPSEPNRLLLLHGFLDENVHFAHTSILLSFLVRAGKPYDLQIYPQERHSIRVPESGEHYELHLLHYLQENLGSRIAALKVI
Another data set has as its target Dipeptidyl peptidase 9 (Homo sapiens, UniProt Q86TI2). The data set can be described thus: Inhibition of DPP9.
For data set [1], the target named is T1, Muscarinic acetylcholine receptor M2 (Homo sapiens, UniProt P08172).
T1 sequence (P08172 whole entry): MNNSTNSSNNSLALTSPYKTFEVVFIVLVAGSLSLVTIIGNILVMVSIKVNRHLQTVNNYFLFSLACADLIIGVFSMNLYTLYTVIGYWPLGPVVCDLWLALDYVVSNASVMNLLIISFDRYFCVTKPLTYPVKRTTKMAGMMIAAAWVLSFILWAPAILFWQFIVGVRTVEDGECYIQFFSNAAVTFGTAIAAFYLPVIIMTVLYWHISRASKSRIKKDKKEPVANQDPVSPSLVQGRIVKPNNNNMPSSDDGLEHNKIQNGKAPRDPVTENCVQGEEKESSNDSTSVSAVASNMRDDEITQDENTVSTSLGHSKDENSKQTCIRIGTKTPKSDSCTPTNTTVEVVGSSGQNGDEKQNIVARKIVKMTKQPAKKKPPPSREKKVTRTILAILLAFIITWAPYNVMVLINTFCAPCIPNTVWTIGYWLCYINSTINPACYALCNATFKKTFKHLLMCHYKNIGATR
The data set can be described thus: Binding affinity to muscarinic receptor 2.

Data set [2] in a line: Clearance in dog at 1 mg/kg, iv. The following applies: in vivo. Further details: dose 1 mg/kg, route intravenous. The data set is classed as ADME, organism-based, Canis lupus familiaris.
A short description of data set [3]: Volume of distribution at steady state in dog at 1 mg/kg, iv. The data set is classed as ADME, organism-based, Canis lupus familiaris. Further details: dose 1 mg/kg, route intravenous. The following applies: in vivo, read-out: Vdss.
The nature of data set [4]: Half life in dog at 1 mg/kg, iv. The data set is classed as ADME, organism-based, Canis lupus familiaris. Further details: dose 1 mg/kg, route intravenous. The following applies: in vivo.
Data set [5] is described as follows: Plasma protein binding in rat. The data set is classed as ADME, cell-free. The following applies: read-out: PPB (converted).
Data set [6] in a line: Cmax in Zucker fatty rat at 3 mg/kg, po after 3 hrs. Further details: dose 3 mg/kg, route oral. The data set is classed as ADME, organism-based. The following applies: in vivo.
The nature of data set [7]: Toxicity in monkey assessed as organ toxicity after 2 weeks repeated dosage. The data set is classed as organism-based, Macaca mulatta. The following applies: rhesus monkey, in vivo. In outline: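 2-week repeated-dose toxicity study; rats n = 5 per sex, monkeys n = 1 per sex.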

Sequence of Dipeptidyl peptidase 9 (Q86TI2 whole entry): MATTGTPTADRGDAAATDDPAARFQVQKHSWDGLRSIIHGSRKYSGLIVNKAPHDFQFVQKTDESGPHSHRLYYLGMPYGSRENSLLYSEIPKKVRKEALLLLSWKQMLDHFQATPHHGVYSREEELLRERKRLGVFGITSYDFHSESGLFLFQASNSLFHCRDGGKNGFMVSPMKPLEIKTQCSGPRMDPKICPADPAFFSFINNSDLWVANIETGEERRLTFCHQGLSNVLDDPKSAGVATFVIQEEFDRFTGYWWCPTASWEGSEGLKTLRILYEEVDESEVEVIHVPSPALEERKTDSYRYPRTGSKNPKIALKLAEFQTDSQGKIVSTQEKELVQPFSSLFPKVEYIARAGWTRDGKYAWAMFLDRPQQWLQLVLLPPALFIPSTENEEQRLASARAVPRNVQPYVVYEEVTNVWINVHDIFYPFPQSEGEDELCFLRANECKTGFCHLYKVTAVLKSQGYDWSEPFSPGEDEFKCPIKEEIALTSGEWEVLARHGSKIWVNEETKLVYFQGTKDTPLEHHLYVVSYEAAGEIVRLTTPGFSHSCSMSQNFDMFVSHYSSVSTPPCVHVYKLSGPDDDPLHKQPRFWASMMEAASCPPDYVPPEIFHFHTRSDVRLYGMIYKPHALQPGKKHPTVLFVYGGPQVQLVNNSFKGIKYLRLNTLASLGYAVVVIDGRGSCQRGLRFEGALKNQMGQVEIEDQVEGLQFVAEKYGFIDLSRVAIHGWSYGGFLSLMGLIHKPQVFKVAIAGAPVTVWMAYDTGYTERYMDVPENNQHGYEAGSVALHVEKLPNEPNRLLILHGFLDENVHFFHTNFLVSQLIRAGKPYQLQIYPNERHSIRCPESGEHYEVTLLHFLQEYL

In general, IC50 refers to the concentration that gives 50% inhibition. As a reminder, the clearance is the rate of elimination divided by the concentration. As usually defined, the half-life is the time needed for the level to fall by half in the phase considered. For orientation: Cmax means the highest concentration seen after dosing. One may read the NOAEL as the highest dose or exposure tested at which no adverse effect was seen. Take `Cn1c(=O)c2c(cc(N3CCC[C@@](C)(N)C3)n2Cc2cc(F)ccc2C#N)n(C)c1=O`: in the data set on Rattus norvegicus, the Activity result is “Dose-dependent effect”. Also, the results for the IC50 (against Dipeptidyl peptidase 8; against Dipeptidyl peptidase 9; in data set [1]) were > 50 µM, > 50 µM and > 10 µM, respectively. For the same molecule, the clearance in data set [2] was 29 mL/min/kg. Also, the Vd in data set [3] was 5.8 L/kg. In data set [4], this molecule gave a half-life of 3.1 h. Further, the fraction unbound in data set [5] is 0.22. The Cmax in [6] amounted to 309 ng/mL. The NOAEL at 336 h in data set [7] came out at 60 mg/kg/day.

Values taken from ChEMBL document CHEMBL1817578, “2-({6-[(3R)-3-amino-3-methylpiperidine-1-yl]-1,3-dimethyl-2,4-dioxo-1,2,3,4-tetrahydro-5H-pyrrolo[3,2-d]pyrimidine-5-yl}methyl)-4-fluorobenzonitrile (DSR-12727): a potent, orally active dipeptidyl peptidase IV inhibitor without mechanism-based inactivation of CYP3A” (Bioorg Med Chem, 2011).
